Measurements reported in ChEMBL document CHEMBL1126266, “Dopaminergic and serotonergic activities of imidazoquinolinones and related compounds” (J Med Chem, 1992).

Tests used:
[1] = target: T1, 5-hydroxytryptamine receptor 1A (Homo sapiens) (UniProt P08908); assay: Dose required to reduce neuronal firing of 5-HT1A cells by 50%; type: functional
T1 sequence (whole entry): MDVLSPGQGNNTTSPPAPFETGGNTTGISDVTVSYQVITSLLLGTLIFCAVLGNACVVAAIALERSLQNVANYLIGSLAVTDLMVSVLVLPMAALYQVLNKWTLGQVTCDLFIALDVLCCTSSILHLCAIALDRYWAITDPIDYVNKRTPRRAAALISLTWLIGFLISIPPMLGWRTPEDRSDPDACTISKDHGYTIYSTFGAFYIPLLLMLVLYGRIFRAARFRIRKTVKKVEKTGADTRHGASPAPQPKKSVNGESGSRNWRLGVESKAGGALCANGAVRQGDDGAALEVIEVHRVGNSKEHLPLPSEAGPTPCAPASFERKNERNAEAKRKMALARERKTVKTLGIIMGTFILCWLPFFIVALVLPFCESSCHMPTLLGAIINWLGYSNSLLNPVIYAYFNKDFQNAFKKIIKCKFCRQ
In short: (§1)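 Male Sprague-Dawley rats (280-330 g) under chloral hydrate 400 mg/kg ip. Extracellular recording from dorsal raphe neurons (biphasic spikes, about 0.8–2.5 spikes/s), location confirmed by dye deposit. Drug in distilled water given iv via femoral vein.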

[2] = Dose required to reduce neuronal firing of DA cells by 50%; type: functional
In short: (§2)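 Male Sprague-Dawley rats (280-330 g) anesthetized with chloral hydrate 400 mg/kg ip. Extracellular recording from substantia nigra pars compacta neurons (action potential >2.5 ms), site verified histologically. Drug in distilled water given iv via femoral vein. Firing rate measured by integrated ratemeter.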

[3] = target: T2, D(2) dopamine receptor (Rattus norvegicus, UniProt P61169); assay: Ability to displace [3H]raclopride from dopamine receptor D2 in rat striatal homogenates.
In short: (§3)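 Rat striatal homogenate (1:300) incubated with [3H]raclopride (80 Ci/mmol) 1 h at room temperature. Filtered over PEI-pretreated filters, rinsed with 50 mM Tris pH 7.4, counted by liquid scintillation. Nonspecific binding with 1 μM haloperidol. IC50 by log-probit analysis from at least four concentrations in triplicate; Ki calculated from IC50.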

[4] = target: T2, D(2) dopamine receptor; assay: Compound was evaluated for its ability to displace [3H]raclopride from dopamine receptor D2 in rat striatal homogenates; in short: as §3
[5] = system: Rattus norvegicus; assay: Percent change in DOPA levels in rat brain following 1 mg/kg administration.; type: functional
In short: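 Upjohn CF-1 rats given drug or vehicle sc. Fifteen minutes later, m-hydroxybenzylhydrazine 100 mg/kg ip was given as decarboxylase inhibitor. Control and test groups (n = 6 each) compared by unpaired t test.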

[6] = species: Rattus norvegicus; assay: Dose required to reduce neuronal firing of dopaminergic cells by 50%; type: functional; in short: as §2
[7] = species: Rattus norvegicus; assay: Dose required to reduce neuronal firing of serotonergic cells by 50%; type: functional; in short: as §1
[8] = system: Rattus norvegicus; assay: Percent change in 5-HTP levels in rat brain following 1 mg/kg administration.
[9] = target: T2, D(2) dopamine receptor; assay: Compound was evaluated for its ability to displace [3H]raclopride from Dopamine receptor D2 in rat striatal homogenates; in short: as §3

T2 sequence (P61169 whole entry): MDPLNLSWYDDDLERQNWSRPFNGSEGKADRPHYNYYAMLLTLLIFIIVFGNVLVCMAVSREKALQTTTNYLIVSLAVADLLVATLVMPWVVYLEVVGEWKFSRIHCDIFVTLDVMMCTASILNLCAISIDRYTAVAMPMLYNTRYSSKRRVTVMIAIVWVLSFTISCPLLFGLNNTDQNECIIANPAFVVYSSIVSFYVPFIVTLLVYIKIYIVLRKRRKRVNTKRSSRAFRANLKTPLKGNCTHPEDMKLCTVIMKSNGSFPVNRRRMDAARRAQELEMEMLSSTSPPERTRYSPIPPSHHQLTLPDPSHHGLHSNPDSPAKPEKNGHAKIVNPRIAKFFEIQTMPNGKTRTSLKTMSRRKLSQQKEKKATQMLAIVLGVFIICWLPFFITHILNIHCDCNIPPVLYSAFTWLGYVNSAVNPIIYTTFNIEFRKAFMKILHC

SMILES	Ki [3]	Change [5]	Change [8]	other results
CCCNC1Cc2cccc3nc(O)n(c23)C1.Cl (stereo not drawn)	1040 nM	–	–	ED50 [1]: 0.65 mg/kg; ED50 [2]: 0.036 mg/kg
Oc1nc2cccc3c2n1CC(N(CC1CC1)CC1CC1)C3 (stereo not drawn)	7730 nM	–	–	–
CCCN(Cc1ccccc1)C1Cc2cccc3[nH]c(=O)n(c23)C1 (stereo not drawn)	1910 nM	–	–	–
Br.CCCN(CCC)[C@@H]1Cc2cccc3nc(O)n(c23)C1	–	-50%	-1.2%	Ki [4]: 68 nM; ED50 [6]: 0.0014 mg/kg; ED50 [7]: 0.107 mg/kg
CCCN(CCC)C1Cc2cccc3c2N(CC3)C1.O=C(O)/C=C/C(=O)O (stereo not drawn)	> 1000 nM	-33%	-13%	–
CCCN(CCC)C1Cc2cccc3nc(SC)n(c23)C1 (stereo not drawn)	> 1000 nM	–	–	–
CCCN(CCC)C1Cc2cccc3c2N(C1)C(=O)CN3 (stereo not drawn)	80 nM	-37%	-32%	–
Oc1nc2cccc3c2n1CC(NCC1CC1)C3 (stereo not drawn)	4000 nM	–	–	–
CCCN(CCC)C1Cc2cccc3ccn(c23)C1.O=C(O)/C=C/C(=O)O (stereo not drawn)	210 nM	-29%	-14%	ED50 [2]: 0.083 mg/kg
CN(C)C1Cc2cccc3nc(O)n(c23)C1 (stereo not drawn)	> 10000 nM	–	–	–
CCCN(CCC)C1Cc2cccc3oc(=O)n(c23)C1 (stereo not drawn)	899 nM	-27%	-6%	–
C=CCNC1Cc2cccc3nc(O)n(c23)C1 (stereo not drawn)	363 nM	–	–	–
CCCN(CCC)C1Cc2cccc3nc(S)n(c23)C1 (stereo not drawn)	40 nM	-38%	-7%	–
CCCN(CCC)C1Cc2cccc3c2N(CCC3)C1 (stereo not drawn)	35 nM	–	–	–
CCCN(CCC)C1Cc2cccc3nc(O)n(c23)C1.Cl (stereo not drawn)	207 nM	-34%	12%	ED50 [1]: 0.34 mg/kg; ED50 [2]: 0.005 mg/kg
CCCN(CCC)C1Cc2cccc3nc(C)n(c23)C1 (stereo not drawn)	–	–	–	Ki [9]: > 1000 nM
CCCN(CCC)C1Cc2cccc3c2N(C1)C(=O)C3=O (stereo not drawn)	> 1000 nM	-46%	-7%	–

SMILES	Ki [3]	Change [5]	Change [8]	other results
CCCN(CCC)C1Cc2cccc3c2n(c(=O)n3C)C1 (stereo not drawn)	–	–	–	Ki [4]: 924 nM
CCCN(CCC)C1Cc2cccc3c2N(C1)C(=O)C3 (stereo not drawn)	1080 nM	-53%	-11%	–
NC1Cc2cccc3nc(O)n(c23)C1 (stereo not drawn)	> 10000 nM	–	–	–
CCCN(CCC)C1Cc2cccc3c2N(C1)C(=O)OC3.Cl (stereo not drawn)	292 nM	-36%	-13%	–
CCCN(CCC)C1Cc2cccc3ccc(=O)n(c23)C1 (stereo not drawn)	315 nM	-40%	-18%	–
CCCCNC1Cc2cccc3[nH]c(=O)n(c23)C1 (stereo not drawn)	–	–	–	Ki [4]: > 10000 nM
C=CCN(CC=C)C1Cc2cccc3nc(O)n(c23)C1 (stereo not drawn)	> 10000 nM	–	–	–
CCCN(CCC)C1Cc2cccc3ncn(c23)C1 (stereo not drawn)	> 1000 nM	-12%	-7%	ED50 [2]: 0.219 mg/kg
CCCN(CCC)C1Cc2cccc3c2N(CC(=O)N3)C1.Cl (stereo not drawn)	30 nM	-52%	16%	ED50 [2]: 0.039 mg/kg
CCCCN(CCCC)C1Cc2cccc3nc(O)n(c23)C1 (stereo not drawn)	> 10000 nM	–	–	–
CN1CCc2cccc3c2[C@H]1Cc1ccc(O)c(O)c1-3 [APOMORPHINE]	–	-55%	4%	–
CCCN(CCC)C1Cc2cccc3c2N(C1)C(=O)CO3.O=C(O)/C=C/C(=O)O (stereo not drawn)	–	-18%	-12%	–
CCCN(CCC)C1Cc2cccc3[nH]c(=O)c(=O)n(c23)C1.Cl (stereo not drawn)	150 nM	-37%	6%	ED50 [2]: 0.088 mg/kg
CCCN(CCC)[C@H]1Cc2cccc3nc(O)n(c23)C1.Cl	–	0.3%	6.4%	ED50 [2]: > 1 mg/kg; Ki [4]: > 1000 nM
CCCN(CCC)C1Cc2cccc3c2N(C1)C(=O)NC3 (stereo not drawn)	> 1000 nM	-13%	-45%	ED50 [1]: 0.0034 mg/kg; ED50 [2]: 0.212 mg/kg
CCCN(CCC)C1Cc2cccc3c2N(C1)C(=O)CC3 (stereo not drawn)	83 nM	-41%	-48%	–
CCCCN(CCC)C1Cc2cccc3nc(O)n(c23)C1 (stereo not drawn)	167 nM	–	–	–
